CASP6 VEID inh = caspase-6 (human) enzyme inhibition | purified caspase-6, Z-VEID-R110 cleavage fluorescence | inhibition, % at 12.5 µM | hit rate 0.53% among 350,000 | AID 686996;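 active = mean inhibition across replicates at least about 35%, with every replicate also reaching that limit, limit read from the data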;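 note: 0% = median of neutral control wells and 100% = no fluorescence left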
NSD2 HMT inh = inhibitors of human histone methyltransferase NSD2. inhibition, % at 12.5 µM. NSD2 peptide methylation, AlphaScreen, 120 min. AID 743445. O96028. hit rate 0.54% among 310,000; in the data active = inhibition above about 50%
FGF22 binding = FGF22 (human) thermal shift binding | AID 651658 | recombinant FGF22 thermal shift, SYPRO orange fluorescence; percent of sucrose octasulfate shift, DMSO zero | hit rate 1.5% among 340,000 | Q9HCT0 | activity (Tm shift, normalised), % at 9.99 µM;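 active = mean Tm shift, scaled 0 neutral to 100 positive control, at about 1.3% or above, every replicate too, limit read from the data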
Target sequence (Q9HCT0 whole entry, looked up): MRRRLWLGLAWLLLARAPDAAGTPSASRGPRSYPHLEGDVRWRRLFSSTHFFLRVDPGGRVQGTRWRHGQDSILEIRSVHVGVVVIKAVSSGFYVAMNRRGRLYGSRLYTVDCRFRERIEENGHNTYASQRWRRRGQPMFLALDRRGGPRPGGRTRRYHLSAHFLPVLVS
UCH37 DUB inh = human UCH37 deubiquitinating enzyme inhibition. Q9Y5K5. purified proteasome/UCH37, Ub-AMC cleavage fluorescence. inhibition, % (test concentration not listed). hit rate 0.33% among 330,000. AID 588478;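 active = mean inhibition over replicate wells above about 20%, limit read from the data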;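 note: 0% = compound-free wells with enzyme and 100% = wells lacking proteasome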
Target sequence (Q9Y5K5 whole entry, looked up): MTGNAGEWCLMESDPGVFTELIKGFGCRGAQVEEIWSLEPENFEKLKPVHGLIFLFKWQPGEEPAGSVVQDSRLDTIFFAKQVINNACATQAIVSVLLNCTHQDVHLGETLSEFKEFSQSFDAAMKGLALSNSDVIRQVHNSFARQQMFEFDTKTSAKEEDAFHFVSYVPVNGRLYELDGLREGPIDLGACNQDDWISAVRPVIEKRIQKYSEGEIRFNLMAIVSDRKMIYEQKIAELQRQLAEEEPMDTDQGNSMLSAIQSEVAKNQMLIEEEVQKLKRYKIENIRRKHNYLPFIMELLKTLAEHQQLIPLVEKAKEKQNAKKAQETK
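Test system – human UCH37 enzyme supplied as purified proteasome complex · Incubation – 30 min preincubation with enzyme, 25 min cleavage at room temperature · Detection – AMC fluorescence from Ub-AMC cleavage, excitation 355 nm, emission 460 nm · Benchmarks – no-proteasome wells (full inhibition) and compound-free wells (no inhibition)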
SIRT5 block = inhibitors of human sirtuin-5 desuccinylase; AID 652115; inhibition, % at 15 µM; Q9NXA8; hit rate 1.1% among 330,000; Purified SirT5, succinyl-peptide AMC, trypsin-coupled fluorescence; in the data active = inhibition above about 15%
* = called active by the depositor; . = not tested or not shown; + = active, no number. Only some compounds are listed: those with a hit (about 2.6% of all), similar ones and a draw of the others.

SMILES | CASP6 VEID inh | NSD2 HMT inh | FGF22 binding | UCH37 DUB inh | SIRT5 block
Cc1cccc(S(=O)(=O)N2[C@@H]3c4ccc(-c5cccc(F)c5)c(=O)n4C[C@H]2[C@H](CO)[C@H]3C(=O)O)c1 | . | . | 0 | . | -29
CCOP(=O)(OCC)c1cccc(OP(=O)(c2cccc([N+](=O)[O-])c2)c2cccc([N+](=O)[O-])c2)c1 | -1 | 1 | 0 | 5 | 3
CC(=O)C1C2c3ccccc3OC1(C)N=c1sc(=Cc3cn(C)nc3C)c(=O)n12 (stereo not given) | . | . | . | 3 | .
Cc1cccc(N2C(=O)NC(=O)/C(=C\c3cc(C)n(-c4sc5c(c4C#N)CCCC5)c3C)C2=O)c1C | . | 60* | . | 7 | .
O=C(c1ccc2c(c1)ncn2-c1ccc(F)cc1F)N1CCC2(CC1)OCCO2 | -4 | 12 | 44* | 1 | -4
O=C1Nc2ccccc2/C1=C/c1nc2ccccc2c(=O)n1-c1ccc(O)cc1 | 4 | 0 | 1 | 6 | -2
COc1cccc(N2C(=O)NC(=O)/C(=C/c3ccc4c5c(cccc35)CC4)C2=O)c1 | 23 | 26 | 0 | -66 | 37*
O=C1NC(=O)C(CCc2ccncc2)(CCc2ccccn2)C(=O)N1c1ccc(Br)cc1 (stereo not given) | 3 | -1 | 43* | 0 | 3
COC(=O)C1=C(c2cccc(C#N)c2)C[C@@H]2CC[C@H]1N2C(=O)NCc1ccc(F)cc1 | -1 | . | 0 | -1 | -7
C[C@H]1CCCC=C[C@@H]2C[C@H](O)C[C@H]2[C@H](O)C=CC(=O)O1 | . | . | . | 5 | .
CCn1cc(C=c2sc3n(c2=O)C2c4ccccc4OC(C)(N=3)C2C(=O)OC)c(C)n1 (stereo not given) | . | . | . | 11 | .
O=S1(=O)CCN(CCc2c[nH]c3ccccc23)CC1 | . | -1 | 43* | 1 | 7
O=C1C=C(N2CC2)c2ccccc2C1=O | 97* | . | 0 | . | 0
COC1CCC(OC2CC(C3(C)CCC4(CC(O)C(C)C(C(C)/C=C(\C)C(=O)C(C)CC(C)C(=O)O)O4)O3)OC3(OC(C4OC(O)(CO)C(C)CC4C)CC3C)C2C)OC1C (stereo not given) | 11 | . | 0 | . | 24*
CP(=O)(O)CN1CCCCC1 | -3 | 0 | 44* | 0 | -6
COc1cccc(N=Nc2c(O)[nH]c(=S)[nH]c2=O)c1 | 8 | 4 | 0 | 17 | 2
OCC[n+]1c2ccccc2nc2ccc(N3CCOCC3)cc21 | 6 | 82* | 0 | 7 | -3
CCCCN1C(=O)/C(=C/C=C/c2ccco2)C(=O)NC1=S | 78* | 108* | . | 6 | 38*
Cc1nc2ccccc2c(=O)n1N=Cc1cc(Br)cc(Br)c1O | . | . | . | 0 | .
O=C(O)c1ccccc1-c1ccc(C=C2C(=O)N(c3ccccc3)C(=S)N(c3ccccc3)C2=O)o1 | 37* | 11 | 0 | 0 | 9
COc1ccc(N2C(=O)/C(=C/c3ccc(OC)c(OC)c3)C(=O)NC2=S)cc1 | 17 | 21 | 0 | 1 | 5
O=P(C(=NO)N1CCOCC1)(N1CCOCC1)N1CCOCC1 | . | . | . | 7 | .
CC(CN1CCOCC1)C(C#N)(c1ccccc1)c1ccccc1 (stereo not given) | -2 | 0 | 43* | 4 | .
COC(=O)[C@H]1[C@H](CO)[C@H]2Cn3c(ccc(-c4cccc(OC)c4)c3=O)[C@@H]1N2CC1CC1 | -1 | . | 0 | . | -2
CN(C)CC#Cc1ccc([C@H]2[C@@H](CO)N3CCCCN(C(=O)Cc4ccccn4)C[C@H]23)cc1 | 0 | . | 0 | . | -3
SMILES | CASP6 VEID inh | NSD2 HMT inh | FGF22 binding | UCH37 DUB inh | SIRT5 block
Cc1ccc(OP(=O)(NC(C)c2ccccc2)Oc2ccc(C)cc2)cc1 (stereo not given) | 1 | -2 | 43* | 4 | -3
O=c1c2ccccc2nc(/C=C/c2ccc([N+](=O)[O-])o2)n1-c1ccc(O)cc1 | 31 | -3 | 0 | 1 | 2
NC(=S)NN=Cc1coc2ccccc2c1=O | . | . | . | -1 | .
C[N+](C)(C)Cc1ccccc1 | 76* | . | 0 | 2 | -2
CSCCC(c1nnnn1-c1ccc2c(c1)OCCO2)N1CCC(n2c(=O)[nH]c3ccccc32)CC1 (stereo not given) | 13 | . | 0 | . | 19*
C[N+]1(C)C2CCC1CC(OC(=O)C(CO)c1ccccc1)C2 (stereo not given) | -1 | . | 43* | 2 | 2
O=C(O)[C@@H]1[C@@H](CO)[C@@H]2Cn3c(ccc(-c4ccncc4)c3=O)[C@H]1N2C(=O)C1CCCCC1 | -3 | . | 0 | . | -69
CCN(CC)c1ccc(C=Nc2sc3c(c2C#N)C2CCN3CC2)c(O)c1 | . | . | . | 8 | .
c1ccc(C2(NC3=NCCO3)CCCCC2)cc1 | 2 | -1 | 43* | . | .
O=C(Cc1cccs1)N1Cc2ccccc2-n2nncc2C1 | 41* | . | 0 | . | 4
CN1CCN(C(=O)CN=[N+]=[N-])CC1 | 2 | . | 0 | . | -5
Cc1cccc(-n2c(/C=C/c3ccc([N+](=O)[O-])o3)nc3ccccc3c2=O)c1 | 3 | 1 | 0 | 2 | 18*
Cc1ccccc1N1C(=O)NC(=O)/C(=C\c2cc(Br)c(N3CCOCC3)o2)C1=O | . | 25 | . | 23* | .
CCCCN1CCC(C#N)(Nc2ccccc2)CC1 | -3 | -6 | . | 4 | 22*
COC(=O)[C@H]1[C@H](CO)[C@H]2Cn3c(ccc(-c4cccc(OC)c4)c3=O)[C@@H]1N2C(=O)c1ccccc1F | -2 | . | 0 | . | -22
CN(C)C1C(=O)C(C(N)=O)=C(O)C2(O)C(=O)C3=C(O)c4c(O)cccc4C(C)(O)C3CC12 (stereo not given) | . | . | . | 0 | .
Cc1nc2cc(C(=O)N3CCC4(CC3)OCCO4)ccc2n1-c1ccc(Br)cc1 | . | 1 | . | 1 | .
CN(C)C(=O)ON=C(N)COc1ccc(C(C)(C)C)cc1 | . | . | . | 1 | .
COc1ccc(C#Cc2ccc([C@@H]3[C@@H](CO)N4CCCCN(C(=O)Cc5ccccc5)C[C@H]34)cc2)cc1 | 0 | . | -1 | . | 5
CCOc1cc(C=C2C(=O)NC(=O)NC2=O)cc([N+](=O)[O-])c1O | 8 | 14 | 43 | 26* | 2
COc1cc(C(=O)NN=Cc2ccc(N(CCCl)CCCl)cc2)cc(OC)c1OC | 5 | -2 | 44* | -69 | .
COC(=O)[C@H]1[C@H](CO)[C@H]2Cn3c(ccc(C4=CCCCC4)c3=O)[C@@H]1N2C(=O)NC(C)C | 3 | . | 0 | . | -12
O=P(CN1CCN(c2ccccc2)CC1)(N1CCCCC1)N1CCCCC1 | . | 2 | . | 4 | .
CCCC12CN3CCN(CC(C3)C1=NNC(=O)c1ccncc1)C2 | . | . | . | 1 | .
COC(=O)c1cc(C(O)(C(=O)OC)C(F)(F)F)c(N=CN(C)C)s1 (stereo not given) | . | . | . | 8 | .
CC(CCc1c[nH]c2ccccc12)=NO | . | . | . | 1 | .
O=C1CNC[C@H]2[C@@H](c3ccc(Br)cc3)[C@H](CO)N12 | 0 | . | 0 | . | 1
O=C1NC(=O)N(c2ccccc2F)C(=O)/C1=C/c1cn(CC(=O)N2CCOCC2)c2ccccc12 | 14 | . | 0 | 0 | -6

From PubChem BioAssay
